Results published in ChEMBL document CHEMBL4342467, “Discovery of a Novel Dual-Target Inhibitor of ERK1 and ERK5 That Induces Regulated Cell Death to Overcome Compensatory Mechanism in Specific Tumor Types” (J Med Chem, 2020).
Calls of active or inactive are those of the source. The calls are words filed in the database; no cut-off is given here.

Legend:
[1] = system: HL-60; assay: Antiproliferative activity against human HL60 cells assessed as reduction in cell viability measured after 24 hrs; assay type: functional, cell-based; conditions: HL-60, 24 h
[2] = biological target: Mitogen-activated protein kinase 7 (Homo sapiens) (UniProt Q13164); assay: Inhibition of ERK5 in human MKN74 cells harboring ERK1/2 siRNA assessed as reduction in ERK5 phosphorylation at 1 uM by Western blot analysis; assay type: cell-based
How it was run: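 MKN-74 cells were transfected with ERK1/2-specific siRNA or negative-control siRNA, then exposed to compound. ERK1/2, p-ERK1/2, ERK5 and p-ERK5 were read by immunoblotting, with GAPDH as loading control.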

[3] = system: HeLa; assay: Antiproliferative activity against human HeLa cells assessed as reduction in cell viability measured after 24 hrs; assay type: functional, cell-based
[4] = system: MKN-74; assay: Antiproliferative activity against human MKN74 cells assessed as reduction in cell viability measured after 24 hrs; assay type: functional, cell-based; conditions: MKN-74, 24 h
[5] = biological target: Mitogen-activated protein kinase 1 (Homo sapiens) (UniProt P28482); assay: Inhibition of ERK2 (unknown origin) at 1 uM by Z'-Lyte assay relative to control
[6] = biological target: Mitogen-activated protein kinase 3 (Homo sapiens) (UniProt P27361); assay: Inhibition of ERK1 (unknown origin) at 1 uM by Z'-Lyte assay relative to control
[7] = biological target: Mitogen-activated protein kinase 7 (Homo sapiens) (UniProt Q13164); assay: Inhibition of ERK5 (unknown origin) at 1 uM by Z'-Lyte assay relative to control

Sequence of Mitogen-activated protein kinase 7 (Homo sapiens) (Q13164 2-816 limits assumed): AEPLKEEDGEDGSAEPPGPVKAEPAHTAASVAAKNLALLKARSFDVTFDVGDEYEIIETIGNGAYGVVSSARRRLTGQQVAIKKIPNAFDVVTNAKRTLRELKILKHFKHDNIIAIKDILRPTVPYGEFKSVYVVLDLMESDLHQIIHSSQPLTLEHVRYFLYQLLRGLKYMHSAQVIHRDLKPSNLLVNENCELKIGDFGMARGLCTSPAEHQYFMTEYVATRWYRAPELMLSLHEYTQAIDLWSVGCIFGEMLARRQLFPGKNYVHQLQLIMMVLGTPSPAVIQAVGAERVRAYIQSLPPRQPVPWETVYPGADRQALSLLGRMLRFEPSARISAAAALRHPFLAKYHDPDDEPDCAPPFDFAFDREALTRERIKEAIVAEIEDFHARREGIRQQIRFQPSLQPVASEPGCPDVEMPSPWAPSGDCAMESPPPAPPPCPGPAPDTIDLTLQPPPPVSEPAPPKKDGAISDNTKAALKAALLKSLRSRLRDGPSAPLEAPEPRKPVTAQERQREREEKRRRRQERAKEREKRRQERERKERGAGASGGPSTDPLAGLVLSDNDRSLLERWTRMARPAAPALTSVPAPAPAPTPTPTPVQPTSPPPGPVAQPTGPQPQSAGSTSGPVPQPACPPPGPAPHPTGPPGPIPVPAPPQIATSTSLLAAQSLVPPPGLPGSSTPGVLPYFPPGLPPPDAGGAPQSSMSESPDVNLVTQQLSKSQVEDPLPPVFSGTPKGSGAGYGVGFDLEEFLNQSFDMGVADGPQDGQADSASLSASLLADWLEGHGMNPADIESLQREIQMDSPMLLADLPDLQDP
Sequence of Mitogen-activated protein kinase 3 (Homo sapiens) (P27361 whole entry): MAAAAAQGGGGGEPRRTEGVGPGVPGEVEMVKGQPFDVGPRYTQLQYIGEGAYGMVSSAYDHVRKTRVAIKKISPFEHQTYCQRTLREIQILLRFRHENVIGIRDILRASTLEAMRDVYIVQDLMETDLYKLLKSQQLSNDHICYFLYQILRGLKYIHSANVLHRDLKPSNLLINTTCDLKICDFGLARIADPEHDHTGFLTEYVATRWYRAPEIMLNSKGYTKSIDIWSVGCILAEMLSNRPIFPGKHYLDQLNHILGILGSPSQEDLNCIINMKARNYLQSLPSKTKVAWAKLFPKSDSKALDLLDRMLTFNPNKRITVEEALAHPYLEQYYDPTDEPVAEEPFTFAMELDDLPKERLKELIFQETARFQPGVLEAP
Sequence of Mitogen-activated protein kinase 1 (Homo sapiens) (P28482 whole entry): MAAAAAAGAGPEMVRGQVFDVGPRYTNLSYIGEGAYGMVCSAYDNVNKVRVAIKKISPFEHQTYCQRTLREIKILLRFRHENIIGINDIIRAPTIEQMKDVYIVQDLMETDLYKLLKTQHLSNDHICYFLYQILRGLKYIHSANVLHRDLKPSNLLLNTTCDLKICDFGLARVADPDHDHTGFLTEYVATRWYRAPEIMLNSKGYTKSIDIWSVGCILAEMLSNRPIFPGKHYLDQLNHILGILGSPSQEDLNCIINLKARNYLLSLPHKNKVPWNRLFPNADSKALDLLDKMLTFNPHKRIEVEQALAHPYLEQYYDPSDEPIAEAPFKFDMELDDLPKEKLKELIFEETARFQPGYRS

For `CCOc1cc(N2CCC(O)CC2)ccc1Nc1ncc2c(n1)N(C)c1ccccc1C(=O)N2C`, the IC50 [1] was 10.6 µM, the inhibition [2] was “Active” and the IC50 [3] was over 50 µM. The IC50 [4] was over 50 µM, the inhibition [5] was under 50% and the inhibition [6] was under 50%.
In the case of `O=C(Nc1ccc2[nH]nc(-c3ccncc3)c2c1)[C@@H]1CCN(CC(=O)N2CCN(c3ccc(-c4ncccn4)cc3)CC2)C1`, the IC50 [1] is reported as 1.06 µM, the inhibition [2] is reported as “inactive” and the inhibition [7] is reported as under 50%. It also gave an IC50 [3] of over 50 µM, an IC50 [4] of over 50 µM and an inhibition [5] of 99.2%. For the same compound, the inhibition [6] was 98.8%.
